One block for each compound: values may come before it.
Assays:
MRCKα [1] = assay: MRCKα pS1003 western blot in HEK293 cells expressing FLAG-MRCKα; format: cell-based, human; details: 2 hours
In short: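 HEK293 cells were transfected with 10 μg pEF-FLAG-MRCKα using a lipid reagent. After 48 h, they were treated 2 h with DMSO, 3 μM or 1 μM test compound. Cells were washed in PBS and lysed in 1% SDS, 50 mM Tris-HCl pH 7.4. Lysates were shredded and analysed by SDS-PAGE and western blot for MRCKα pS1003.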

SCC12 cells [2] = details: cited from earlier work
[3] = tested on: MLC2 phosphorylation in SCC12 cells; details: cited from earlier work
DMPK [4] = molecular target: T1, DMPK (Homo sapiens, UniProt Q09013); assay: Competitive LanthaScreen Eu TR-FRET kinase binding assay; details: read-out: Kd DMPK; displacement of fluorescent tracer; Cheng-Prusoff equation
T1 sequence (Q09013 1-629): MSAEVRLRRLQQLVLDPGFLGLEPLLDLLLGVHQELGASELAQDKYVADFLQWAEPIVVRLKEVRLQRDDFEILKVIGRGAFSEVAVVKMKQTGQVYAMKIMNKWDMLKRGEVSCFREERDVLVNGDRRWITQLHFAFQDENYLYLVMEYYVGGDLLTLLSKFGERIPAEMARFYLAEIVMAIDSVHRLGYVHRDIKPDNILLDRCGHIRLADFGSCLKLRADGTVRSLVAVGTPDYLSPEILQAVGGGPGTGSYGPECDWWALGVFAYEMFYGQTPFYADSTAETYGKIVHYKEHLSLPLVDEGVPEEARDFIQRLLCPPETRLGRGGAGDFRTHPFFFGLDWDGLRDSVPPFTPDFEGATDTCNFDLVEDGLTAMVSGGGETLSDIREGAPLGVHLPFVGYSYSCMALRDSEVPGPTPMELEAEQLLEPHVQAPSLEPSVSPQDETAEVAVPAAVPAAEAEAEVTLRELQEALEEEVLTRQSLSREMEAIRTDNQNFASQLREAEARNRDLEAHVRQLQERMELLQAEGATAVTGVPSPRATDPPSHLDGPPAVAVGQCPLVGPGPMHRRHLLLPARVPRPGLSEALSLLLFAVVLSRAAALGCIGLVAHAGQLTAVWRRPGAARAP

MRCKβ [5] = format: cell-based, human; details: MDA MB 231 cells, inducible kinase domains, 60 minutes
In short: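 MDA MB 231 cells with doxycycline-inducible MRCKβ, ROCK1 or ROCK2 kinase domains were plated at 1.1×10⁵/well. After 24 h, 1 µg/ml doxycycline was given for 18 h, then test compound for 60 min. Lysis was in 50 mM Tris-HCl pH 7.4, 0.5% SDS with phosphatase inhibitors. pMLC2 was measured by quantitative western blot; mean ± SEM of 3-4 independent replicates.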

DMPK [6] = molecular target: T1, DMPK; assay: Kinase selectivity profiling, 115 kinase panel; format: binding; details: 1 µM compound
PKCγ = assay: Kinase selectivity profiling, 115 kinase panel; format: biochemical; details: 1 µM compound; apparent Km for ATP
MRCKβ [7] = assay: Out-sourced dose-response kinase assays; format: biochemical; details: Cheng-Prusoff equation
757 cancer cell lines = assay: Cancer cell line screen; format: cell-based, human; details: 72 hours, up to 10 µM, p<0.05
In short: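 757 human cancer cell lines spanning 45 cancer types were seeded in 1536-well plates and exposed to a 7-point, half-log dilution series of test compound with a top concentration of 10 μM.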

MRCKβ [8] = assay: In-house kinase assay Ki compared with out-sourced values; format: biochemical
CDK9/Cyclin K = assay: Kinase selectivity profiling, 115 kinase panel; format: biochemical; details: 1 µM compound
SCC12 cells [9] = assay: Operetta high content morphology analysis; format: cell-based, human; details: 2 hours
In short: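 SCC12 cells were seeded at 1.5×10⁴ per 96-well and grown 24 h, then treated 2 h with DMSO or a dose range of test compound. Fixation was 4% PFA for 15 min, permeabilisation 0.5% Triton X-100 for 15 min, blocking 1% BSA for 30 min. Staining used phalloidin, DAPI and a whole-cell stain, followed by automated high-content imaging and morphology analysis.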

TSSK1 (STK22D) = assay: Kinase selectivity profiling, 115 kinase panel; format: biochemical; details: 1 µM compound
SCC12 cells [10] = assay: SCC12 organotypic invasion assay; format: cell-based, human; details: SCC12, 0.4 μM, relative to DMSO vehicle
PKCα = assay: Kinase selectivity profiling, 115 kinase panel; format: biochemical; details: 1 µM compound
[11] = Skin and blood concentrations after topical application to FVB mice; format: in vivo; details: FVB mouse
In short: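 FVB mice received topical test compound in 80% (v/v) DMSO under several regimens: once at 10 μg or 25 μg; 4 × 25 μg over 2 days; or 8 × 25 μg (4 days on, 2 off, 4 on), with vehicle controls. Mice were culled 2, 4, 8 or 24 h after the final dose. Skin and blood concentrations were measured by a contract laboratory; mean ± SD from 3 mice per condition.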

MRCKα pS1003 [12] = assay: MRCKα pS1003 immunohistochemistry in DMBA/TPA treated skin and papillomas; format: in vivo, mouse; details: DMBA/TPA mice, topical 25 μg 5 times per week
In short: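 Skin sections from DMBA/TPA mice dosed topically with 25 μg test compound in 80% DMSO or vehicle were stained for MRCKα pS1003. Normal skin and papilloma areas were selected, cells auto-detected and cytoplasmic intensity measured. Histoscore = %low×100 + %medium×200 + %high×300. Data are mean ± SD from 19 mice per group; two-tailed unpaired t-tests.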

MRCKα [13] = assay: In vitro MRCKα autophosphorylation and MLC2 phosphorylation assay; format: biochemical; details: dephosphorylated immunoprecipitated FLAG-MRCKα
In short: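 FLAG-MRCKα (wild type, K106M or S1003A) was expressed in HEK293 for 2 days and immunoprecipitated on beads. They were incubated with lysate of IPTG-induced bacteria expressing MLC2, with western blot read-out.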

CDK9/Cyclin T1 = assay: Kinase selectivity profiling, 115 kinase panel; format: biochemical; details: 1 µM compound
[14] = tested on: MLC2 phosphorylation in SCC12 cells; assay: MLC2 phosphorylation in SCC12 cells; format: cell-based, human
In short: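 SCC12 cells were plated at 5×10⁵ per well of a 6-well plate. After 24 h, they were treated 2 h with DMSO or a dose range of test compound. Cells were washed in PBS, lysed in 1% SDS, 50 mM Tris-HCl pH 7.4, shredded, and analysed by SDS-PAGE western blotting for MLC2 phosphorylation.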

SCC12 cells [15] = assay: Random migration; format: cell-based, human; details: SCC12, 0.4 μM, 6 hours
In short: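 SCC12 cells were plated at 2×10⁴ per well of an image-lock 96-well plate. After 24 h, medium was changed to DMSO or 0.4 μM test compound. Individual cells were tracked over 6 h to give accumulated distance, Euclidean distance, velocity and directionality. Data are mean ± SEM of 120 cells; two-tailed unpaired t-tests.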

ROCK1 = assay: Kinase selectivity profiling, 115 kinase panel; format: biochemical; details: 1 µM compound; apparent Km for ATP
SCC12 cells [16] = assay: SCC12 cell viability; format: cell-based, human; details: 24 hour treatment
SCC12 cells [17] = assay: Phalloidin F-actin immunofluorescence; format: cell-based, human; details: SCC12, 1 µM
In short: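 SCC12 cells on glass coverslips were grown overnight, then given medium with 1 μM test compound or DMSO. Cells were fixed in 4% paraformaldehyde/PBS for 15 min and permeabilised with 0.5% Triton X-100 for 5 min. F-actin was stained with Alexa 488 phalloidin, mounted with DAPI and imaged by confocal microscopy.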

MRCKα pS1003 [18] = assay: MRCKα pS1003 staining of mouse skin after topical treatment; format: in vivo; details: FVB mouse, topical 4 X 25 µg over 2 days
In short: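 FVB mice (5 per group) received topical 25 μg test compound in 50 μL 80% (v/v) DMSO, or 50 μL vehicle. Four applications were given over 2 days. Mice were culled 2 h after the final treatment, and skin was taken for MRCKα pS1003 staining.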

CDK2/Cyclin A = assay: Kinase selectivity profiling, 115 kinase panel; format: biochemical; details: 1 µM compound
skin papillomas = assay: DMBA/TPA two-stage chemical carcinogenesis model of SCC; format: in vivo, mouse; details: topical 25 μg 5 times per week for 14 weeks
In short: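 40 FVB mice received topical DMBA 25 μg in acetone on day 1. From day 5 they received TPA 4.7 μg in acetone three times weekly. From day 5, groups of 20 also got test compound 25 μg in 50 μL 80% DMSO or vehicle, 5 times/week for 14 weeks. Tumour size and number were recorded weekly, blinded. Culling was at 12 mm papilloma diameter. Data are mean ± SD, 20 mice.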

[19] = Skin and blood concentrations at DMBA/TPA experimental endpoint; format: in vivo, mouse; details: DMBA/TPA mice, topical 25 μg 5 times per week
In short: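 DMBA/TPA-initiated and promoted FVB mice were dosed topically with test compound 25 μg in 50 μL 80% (v/v) DMSO, 5 times per week. Skin and blood compound concentrations were measured by a contract laboratory at study end.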

ROCK2 = assay: Kinase selectivity profiling, 115 kinase panel; format: biochemical; details: 1 µM compound; apparent Km for ATP
[20] = topical 25 µg twice per day for 2 days

Compound: O=C(Nc1cn[nH]c1-c1ccccn1)c1nn(C2CCNCC2)cc1Cl [BDP5290]
pS1003 immunoreactivity (MRCKα [1]; 3 µM): blocked | SCC12 organotypic invasion (SCC12 cells [2]): inhibited SCC12 organotypic invasion | MLC phosphorylation [3]: reduced MLC phosphorylation

Kd (DMPK [4]): 800 pM | inhibition of DMPK (DMPK [6]): > 75% | inhibition of PKCγ (PKCγ): > 75% | minimum fold-selectivity for MRCKβ against all kinases tested (calculated Ki) (MRCKβ [7]): 43 times | affinity (MRCKβ Ki determined in-house) higher than the DMPK Kd (MRCKβ [8]): 33 fold
Compound: c1csc(-c2c[nH]c3nccc(N4CCC[C@@]5(CCCCN5)C4)c23)n1 [BDP8900]
selectivity of pMLC2 inhibition for MRCKβ relative to ROCK1 or ROCK2 (MRCKβ [5]): > 562 times | number of cancer types significantly resistant relative to all cancer cell lines (757 cancer cell lines): 6 | number of cancer types significantly sensitive relative to all cancer cell lines (757 cancer cell lines): 10

inhibition of CDK9/Cyclin K (CDK9/Cyclin K): > 75% | Kd (DMPK [4]): 980 pM | inhibition of TSSK1 (STK22D) (TSSK1 (STK22D)): > 75% | inhibition of PKCα (PKCα): > 75% | higher concentration in skin, repeated 25 μg doses relative to single 10 μg dose ([11]; topical): 2.8 fold | mean concentration in blood [11, 20]: 40 nM | mean concentration in skin [11, 20]: 26000 nM | level in blood after 24 hours ([11]; topical, single 25 μg or 8 X 25 μg): undetectable | concentration in skin 24 hours after final dosing ([11]; topical, single 25 μg or 8 X 25 μg (either regimen)): over 16 μM | inhibition of CDK9/Cyclin T1 (CDK9/Cyclin T1): > 75% | EC50 ([14]; read-out: EC50 inhibition of MLC2 phosphorylation, SCC12 cells, 2 hours): 64000 pM | inhibition of ROCK1 (ROCK1): > 75% | inhibition of DMPK (DMPK [6]): > 75% | inhibition of CDK2/Cyclin A (CDK2/Cyclin A): > 75% | minimum fold-selectivity for MRCKβ against all kinases tested (calculated Ki) (MRCKβ [7]): 27 times | compound in blood at experimental endpoint [19]: undetectable | mean concentration in skin at experimental endpoint [19]: > 1000 nM | inhibition of ROCK2 (ROCK2): > 75% | affinity (MRCKβ Ki determined in-house) higher than the DMPK Kd (MRCKβ [8]): 42 fold
Compound: c1cc(-c2c[nH]c3nccc(N4CCC[C@@]5(CCCCN5)C4)c23)ncn1 [BDP9066]
proportion of irregularly shaped cells (SCC12 cells [9]; SCC12, 0.5 μM): increased | proportion of regularly shaped cells (SCC12 cells [9]; SCC12, 0.5 μM): reduced proportions | 2D cell area (SCC12 cells [9]; SCC12, dose range): increased | cell roundness (SCC12 cells [9]; SCC12, dose range): decreased | proportion of elongated cells (SCC12 cells [9]; SCC12, varying concentrations): did not vary | decrease in the percentage of invading cells (SCC12 cells [10]): 50% | selectivity of pMLC2 inhibition for MRCKβ relative to ROCK1 or ROCK2 (MRCKβ [5]): > 100 times | MRCKα pS1003 histoscores in papillomas (MRCKα pS1003 [12]): reduced | MRCKα pS1003 histoscores in the treated skin area (MRCKα pS1003 [12]): reduced | MRCKα pS1003 immunohistochemistry staining (MRCKα pS1003 [12]): significant decreases | MRCKα S1003 autophosphorylation in vitro (MRCKα [13]): blocked | recombinant MLC2 phosphorylation by MRCKα in vitro (MRCKα [13]): blocked | increase in cellular potency relative to BDP5290 ([14]; SCC12 cells pMLC2): 5 fold | directionality of cell motility (SCC12 cells [15]): No differences | reduction of accumulated distance travelled (SCC12 cells [15]): 21% | reduction of mean Euclidean distance travelled (SCC12 cells [15]): 18% | reduction of mean cell velocity (SCC12 cells [15]): 21% | SCC12 cell viability (SCC12 cells [16]; all concentrations up to 0.5 µM): unaffected | decrease in viability (SCC12 cells [16]; SCC12 cells, 1 μM): 25% | pS1003 immunoreactivity (MRCKα [1]; 1 µM): blocked | bundling of filamentous actin at cortical and cytoplasmic regions (SCC12 cells [17]): reduced | epidermal MRCKα pS1003 positive staining (MRCKα pS1003 [18]): significantly reduced | average papilloma volume per mouse vs DMSO (skin papillomas): significantly reduced | total papilloma numbers per mouse vs DMSO (skin papillomas): not different | total tumor volume per mouse vs DMSO (skin papillomas): significantly reduced | number of cancer types significantly resistant relative to all cancer cell lines (757 cancer cell lines): 4 | number of cancer types significantly sensitive relative to all cancer cell lines (757 cancer cell lines): 8
